Measured values: ChEMBL document CHEMBL4837217, “Design, synthesis, in vitro and in vivo biological evaluation of pyranone-piperazine analogs as potent antileishmanial agents” (Eur J Med Chem, 2021)
Calls of active or inactive are those of the source. The calls are words filed in the database; no cut-off is given here.

Columns and labels:
[1] = Cytotoxicity against mouse J774 cells assessed as reduction in cell viability incubated for 72 hrs by MTT assay; format: cell-based
In short: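 J774 macrophages seeded at 1 × 10^5 cells/well overnight, then exposed to graded concentrations (7.81–500 µM) for 72 h at 37 °C, 5% CO2. MTT (5 mg/mL) added for 2 h, formazan solubilized in DMSO and read at 570 nm. CC50 taken as 50% viability loss relative to untreated cells.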

Leishmania donovani [2] = experiment: Antileishmanial activity against log phase of Leishmania donovani MHOM/IN/80/Dd8 promastigotes assessed as reduction in cell viability at 50 uM incubated for 72 hrs by MTT assay; format: functional
In short: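 Log-phase luciferase-transfected L. donovani Dd8 promastigotes (M199 + 10% FBS, 24 °C) treated with compounds at 25 and 50 µM in DMSO, with 0.1% DMSO vehicle control. After 72 h, MTT added 4 h. Formazan dissolved in DMSO, read at 570 nm. Percent inhibition reported as mean ± SD of at least three independent experiments in replicate.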

Leishmania donovani [3] = experiment: Antileishmanial activity against amastigote stage of Leishmania donovani MHOM/IN/80/Dd8 harboring luciferase gene infected in mouse J774 cells assessed as parasite growth inhibition at 25 uM incubated for 72 hrs by Steady-Glo reagent based luciferase assay; format: functional; details: MHOM/IN/80/Dd8, J774
In short: (§1)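 J774 murine macrophages, 4 × 10⁴ cells/well in RPMI with 10% FBS for 24 h, are infected for 24 h at 37 °C, 5% CO₂ with stationary-phase luciferase-transfected L. donovani Dd8 promastigotes at a 1:8 macrophage:parasite ratio. Compounds are dissolved in DMSO. Luminescence is read after Steady-Glo is added in PBS. IC₅₀ is taken from a four-parameter Hill nonlinear regression. Miltefosine is the reference.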

Leishmania donovani [4] = experiment: Induction of apoptosis in Leishmania donovani MHOM/IN/80/Dd8 promastigotes assessed as late apoptotic cells at 50 uM measured after 48 hrs by Alexa fluor488-AnnexinV/PI staining based FACSCalibur flow cytometry analysis (reference value: 0.7%); format: functional
Leishmania donovani [5] = experiment: Antileishmanial activity against log phase of Leishmania donovani MHOM/IN/80/Dd8 promastigotes assessed as reduction in cell viability by MTT assay; format: functional, organism-based; details: time 12-72 hrs, TDE = time-dependent effect
Leishmania donovani [6] = experiment: Antileishmanial activity against Leishmania donovani MHOM/IN/80/Dd8 infected in BALB/c mouse assessed as reduction in intracellular amastigote burden in liver at 50 mg/kg, ip for 5 days and measured at 1 week post-treatment by Giemsa staining based assay relative to control; format: functional; details: MHOM/IN/80/Dd8, ip, 288 h, time 12 day
In short: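 Female BALB/c mice (20–25 g), 5/group, infected iv with 2 × 10^7 stationary-phase L. donovani promastigotes. Infection confirmed at 2 wk, then 50 mg/kg ip daily for 5 consecutive days. Vehicle was 5% DMSO. Sacrificed day 7 post-treatment. Giemsa-stained liver/spleen impression smears counted as amastigotes/1000 nucleated cells, expressed as LDU (amastigotes per nucleated cell × organ weight in mg), compared with untreated infected controls.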

Splenocyte [7] = experiment: Immunomodulatory activity in BALB/c mouse infected with Leishmania donovani amastigotes assessed as increase in IFN-gamma level in splenocytes supernatants at 50 mg/kg, ip for 5 days; format: functional, organism-based; details: time 5.0 day
Splenocyte [8] = experiment: Immunomodulatory activity in BALB/c mouse infected with Leishmania donovani amastigotes assessed as decrease in TGF-beta level in splenocytes supernatants at 50 mg/kg, ip for 5 days; format: functional, organism-based; details: time 5.0 day
Leishmania donovani [9] = experiment: Antileishmanial activity against amastigote stage of Leishmania donovani MHOM/IN/80/Dd8 harboring luciferase gene infected in mouse J774 cells assessed as parasite killing incubated for 72 hrs by Steady-Glo reagent based luciferase assay; format: functional, organism-based; details: dose 3.12-50 µM; in short: as §1
Leishmania donovani [10] = experiment: Induction of apoptosis in Leishmania donovani MHOM/IN/80/Dd8 promastigotes assessed as late apoptotic cells at 50 uM measured after 24 hrs by Alexa fluor488-AnnexinV/PI staining based FACSCalibur flow cytometry analysis (reference value: 0.7%); format: functional
Leishmania donovani [11] = experiment: Induction of apoptosis in Leishmania donovani MHOM/IN/80/Dd8 promastigotes assessed as late apoptotic cells at 50 uM measured after 72 hrs by Alexa fluor488-AnnexinV/PI staining based FACSCalibur flow cytometry analysis (reference value: 0.7%); format: functional
Leishmania donovani [12] = experiment: Induction of mitochondrial membrane potential dysfunction in Leishmania donovani MHOM/IN/80/Dd8 promastigotes assessed as cells with mitochondrial depolarization at 50 uM incubated for 24 hrs by JC1 staining based flow cytometry (reference value: 3.63%); format: functional
In short: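 Promastigotes (1 × 10^6 cells/mL) exposed to 50 µM for 24–72 h, or to IC50 for 72 h. CCCP (50 µM final) served as depolarization positive control. Cells washed, stained with JC-1 (2 µM final) 30 min at 37 °C, 5% CO2. Red-to-green fluorescence shift measured by flow cytometry.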

Leishmania donovani [13] = experiment: Induction of mitochondrial membrane potential dysfunction in Leishmania donovani MHOM/IN/80/Dd8 promastigotes assessed as cells with mitochondrial depolarization at 50 uM incubated for 72 hrs by JC1 staining based flow cytometry (reference value: 3.63%); format: functional
Leishmania donovani [14] = experiment: Induction of apoptosis in Leishmania donovani MHOM/IN/80/Dd8 promastigotes assessed as increase in cytochrome c release by measuring increase in cytochrome c level in cytosol at 50 uM incubated for 12 to 72 hrs by Western blot analysis; format: functional, organism-based; details: time 12-72 hrs
In short: (§2)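 Promastigotes treated with 50 µM for 12, 24, 48 and 72 h, then washed in PBS. Cell fractionation buffer applied 10 min on ice, cells homogenized, centrifuged 10,000 × g for 25 min at 4 °C. Cytosolic and mitochondrial fractions immunoblotted for cytochrome c. Loading controls were actin (cytosol) and COX-4 (mitochondria).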

Leishmania donovani [15] = experiment: Induction of apoptosis in Leishmania donovani MHOM/IN/80/Dd8 promastigotes assessed as DNA fragmentation by measuring bright green coloured positive apoptotic nuclei at 50 uM incubated for 72 hrs by TUNEL staining based confocal microscopic analysis; format: functional, organism-based
In short: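 Log-phase promastigotes treated with 50 µM for 72 h, washed, adhered to poly-L-lysine slides and fixed in 4% paraformaldehyde. Permeabilized in ice-cold 70% ethanol 30 min. Labeled with TdT/BrdUTP 60 min at 37 °C, then Alexa Fluor 488 anti-BrdU 30 min and PI/RNase A 30 min. Imaged by confocal microscopy; vehicle was 0.1% DMSO.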

Leishmania donovani [16] = experiment: Antileishmanial activity against amastigote stage of Leishmania donovani MHOM/IN/80/Dd8 harboring luciferase gene infected in mouse J774 cells assessed as parasite killing at 50 to 100 uM incubated for 72 hrs by Steady-Glo reagent based luciferase assay; format: functional; details: dose 50-100 µM; in short: as §1
Leishmania donovani [17] = experiment: Antileishmanial activity against amastigote stage of Leishmania donovani MHOM/IN/80/Dd8 harboring luciferase gene infected in mouse J774 cells assessed as parasite growth inhibition incubated for 72 hrs by Steady-Glo reagent based luciferase assay; format: functional, organism-based; details: MHOM/IN/80/Dd8, J774, 72 h; in short: as §1
Leishmania donovani [18] = experiment: Induction of apoptosis in Leishmania donovani MHOM/IN/80/Dd8 promastigotes assessed as increase in cytochrome c release by measuring decrease in cytochrome c level in mitochondria at 50 uM incubated for 12 to 72 hrs by Western blot analysis; format: functional, organism-based; details: time 12-72 hrs; in short: as §2

N#Cc1c(N2CCN(c3ccccc3O)CC2)cc(-c2ccccc2)oc1=O
CC50 at 72 h [1]: 351 µM | inhibition at 50 µM (Leishmania donovani [2]): 85.2% | inhibition at 25 µM (Leishmania donovani [3]): 84.2% | Activity (Leishmania donovani [4]): 2.3% | Activity (Leishmania donovani [5]): Tde | inhibition in vivo at 50 mg/kg (Leishmania donovani [6]): 67.3% | Activity (Splenocyte [7]): inactive | Activity (Splenocyte [8]): inactive | Activity (Leishmania donovani [9]): Dose-Dependent Effect | Activity (Leishmania donovani [10]): 1.2% | Activity (Leishmania donovani [11]): 13.1% | Activity (Leishmania donovani [12]): 32.9% | Activity (Leishmania donovani [13]): 86.9% | Activity (Leishmania donovani [14]): Active | Activity (Leishmania donovani [15]): Active | Activity (Leishmania donovani [16]): >89% | IC50 (Leishmania donovani [17]): 11.1 µM | Activity (Leishmania donovani [18]): Active
